This note sets out measurements from ChEMBL document CHEMBL4196022, “Alkynyl-containing phenylthiazoles: Systemically active antibacterial agents effective against methicillin-resistant Staphylococcus aureus (MRSA)” (Eur J Med Chem, 2018).

SMILES strings stand for the structures.

One data set concerns Mus musculus. As to the kind of experiment: Induction of inflammation in Balb/c mouse infected with methicillin-resistant Staphylococcus aureus USA300 assessed as swelling around wounded skin area at 2% administered topically twice daily for 5 consecutive days measured 12 hrs post last dose. The format is organism-based. To be noted: in vivo, topical_or_ocular. The gist of the method:
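Female Balb/c mice, 8 weeks old, n=5 per group. Intradermal injection of 40 μL of 1.32×10^9 CFU/mL USA300; a wound formed by ~66 h. Treated topically with a 2% suspension in petroleum jelly twice daily for 5 days; the vehicle group served as control. Wounds excised 12 h after the last dose, homogenized in PBS and plated on mannitol salt agar; sites also observed for redness and swelling.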

For the next data set, the system named is Rattus norvegicus. As to the kind of experiment: Volume of distribution at steady state in Sprague-Dawley rat at 2 uM administered as single iv bolus dose by LC-MS/MS analysis. The format is ADME, organism-based. Particulars: in vivo; call rule not given here. The gist of the method:
(§1)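 Male naïve Sprague-Dawley rats (three animals) received an IV bolus of a 2 μM solution. EDTA-K2 blood was sampled over 12 h post dose. Plasma was protein-precipitated with acetonitrile and quantified by LC/MS/MS. Parameters came from two-compartmental pharmacokinetic analysis.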

Data set [1] in a line: Terminal phase volume of distribution in Sprague-Dawley rat at 2 uM administered as single iv bolus dose by LC-MS/MS analysis. It is filed as ADME, organism-based. To be noted: in vivo, read-out: Vbeta. In a few lines:
as §1

In another data set the test system is Staphylococcus aureus. The experiment in a line: Ratio of MBC to MIC for vancomycin-resistant Staphylococcus aureus VRS12. The format is functional. The gist of the method:
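MBC/MIC ratio. […] MBC by plating no-growth wells onto tryptic soy agar at 37 °C for at least 18 h; taken as the concentration giving 99.9% growth inhibition.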

In the case of `C/C(=N\NC(=N)N)c1sc(-c2ccc(C#CC3CC3)cc2)nc1C`, the Activity result with Mus musculus was “Non-Toxic”. Moreover, the Vdss in the data set with Rattus norvegicus came to 5.51 L. The Vd at 2 µM in data set [1] stood at 18.5 L. For the same compound, the Ratio entry with Staphylococcus aureus is “<=3”.

The Vdss is a proportionality between amount in the body and measured concentration, not a real space. Low readings indicate confinement near the circulation, high ones extensive tissue distribution.
